Experimental findings from ChEMBL document CHEMBL1134509, “Transformation of a kappa-opioid receptor antagonist to a kappa-agonist by transfer of a guanidinium group from the 5'- to 6'-position of naltrindole” (J Med Chem, 2001) are described below.

The target in experiment [1] is Mu-type opioid receptor (Cavia porcellus) (UniProt P97266). In words: Opioid antagonist potency, determined in guinea pig ileum (GPI) preparation, using morphine (mu-opioid) as agonist (Ke=antagonist/IC50 ratio -1). Type of experiment: functional, tissue-based. The gist of the method: (§1)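 Electrically stimulated guinea pig ileal longitudinal muscle. Antagonist at 100 nM unless noted (some at 20 nM) was preincubated 15 min, then concentration-response curves to κ agonist ethylketazocine or µ agonist morphine were run with and without antagonist in the same tissue. IC50 ratio taken from the curves; Ke = [antagonist]/(IC50 ratio − 1). Mean ± SEM, n in parentheses.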
Sequence of Mu-type opioid receptor (Cavia porcellus) (P97266 whole entry): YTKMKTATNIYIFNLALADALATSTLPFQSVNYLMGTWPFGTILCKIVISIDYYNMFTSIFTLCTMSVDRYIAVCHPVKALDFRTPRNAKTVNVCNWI

In experiment [2] the target is Kappa-type opioid receptor (Rattus norvegicus, UniProt P34975, E297A). Nature of the experiment: Effect on binding to kappa(Glu297Ala) opioid receptor, using [3H]diprenorphine in transiently expressed […] HEK293 cells. The class given is cell-based. The gist of the method: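 Rat κ receptor carrying the Glu297Ala mutation, subcloned in pcDNA3, was transiently expressed in HEK-293 cells by calcium phosphate transfection. Ki was derived by Cheng-Prusoff.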
Sequence of Kappa-type opioid receptor (Rattus norvegicus, UniProt P34975, E297A) (P34975 whole entry E297A): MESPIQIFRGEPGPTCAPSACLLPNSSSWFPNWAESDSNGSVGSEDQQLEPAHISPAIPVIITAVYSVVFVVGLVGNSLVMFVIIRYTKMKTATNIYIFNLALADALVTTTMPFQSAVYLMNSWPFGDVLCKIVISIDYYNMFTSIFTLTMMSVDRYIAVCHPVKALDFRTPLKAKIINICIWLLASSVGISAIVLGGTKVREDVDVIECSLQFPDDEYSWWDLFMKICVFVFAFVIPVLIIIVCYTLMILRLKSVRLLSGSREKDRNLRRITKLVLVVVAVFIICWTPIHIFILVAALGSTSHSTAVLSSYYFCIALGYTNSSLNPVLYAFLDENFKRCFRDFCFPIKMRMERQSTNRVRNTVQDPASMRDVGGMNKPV

Experiment [3] addresses T1, Kappa-type opioid receptor (Rattus norvegicus, UniProt P34975). Nature of the experiment: Effect on binding to wild-type opioid receptor kappa 1 using [3H]diprenorphine in transiently expressed […] HEK293 cells. The class given is cell-based. The gist of the method:
(§2)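 Run in 25 mM HEPES pH 7.4 for 90 min at room temperature, filtered and scintillation counted. Nonspecific binding defined with 10 µM naltrexone. Ki from IC50 by Cheng-Prusoff, mean ± SE of three experiments in duplicate.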

Experiment [4] addresses Delta-type opioid receptor (Mus musculus) (UniProt P32300). Nature of the experiment: Opioid antagonist potency, determined in mouse vas deferens (MVD) preparation, using DADLE (delta-opioid) as agonist (Ke=antagonist/IC50 ratio -1). Type of experiment: functional. The gist of the method:
(§3)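 Electrically stimulated mouse vas deferens. Antagonist, normally 100 nM, preincubated 15 min before concentration-response curves to δ agonist DADLE, obtained with and without antagonist in the same preparation. IC50 ratio from the curves; Ke = [antagonist]/(IC50 ratio − 1), not computed when ratio <1. Mean ± SEM.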

Experiment [5] addresses Mu-type opioid receptor (Cavia porcellus) (UniProt P97266). Nature of the experiment: Opioid antagonist potency, determined in guinea pig ileum (GPI) preparation, using morphine (mu-opioid) as agonist, expressed as IC50 ratio. The class given is functional, tissue-based. An outline of the steps: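 Morphine concentration-response curves in electrically stimulated guinea pig ileal longitudinal muscle, run with and without antagonist (100 nM unless noted, 15 min preincubation) in the same preparation. Result expressed as the IC50 ratio of agonist with versus without antagonist.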

Experiment [6] addresses Kappa-type opioid receptor (Cavia porcellus) (UniProt P41144). Nature of the experiment: Opioid antagonist potency towards opioid receptor kappa 1 determined in guinea pig ileum preparation. The class given is functional, tissue-based. An outline of the steps:
as §1

Experiment [7] shares this target. Nature of the experiment: Opioid antagonist potency, determined in the guinea pig ileum (GPI) preparation, by employing EK (kappa-opioid) as agonist, expressed as IC50 ratio. Type of experiment: functional, tissue-based. The gist of the method: as §1
Experiment [8] addresses Delta-type opioid receptor (Mus musculus) (UniProt P32300). Nature of the experiment: Opioid antagonist potency, determined in mouse vas deferens (MVD) preparation, using DADLE (delta-opioid) as agonist, expressed as IC50 ratio. The class given is functional. The gist of the method:
as §3

For experiment [9], the target named is Delta-type opioid receptor (Mus musculus, UniProt P32300). In words: Binding affinity towards mouse delta-opioid receptor was determined using [3H]diprenorphine as radioligand. An outline of the steps: as §2
Sequence of Delta-type opioid receptor (P32300 whole entry): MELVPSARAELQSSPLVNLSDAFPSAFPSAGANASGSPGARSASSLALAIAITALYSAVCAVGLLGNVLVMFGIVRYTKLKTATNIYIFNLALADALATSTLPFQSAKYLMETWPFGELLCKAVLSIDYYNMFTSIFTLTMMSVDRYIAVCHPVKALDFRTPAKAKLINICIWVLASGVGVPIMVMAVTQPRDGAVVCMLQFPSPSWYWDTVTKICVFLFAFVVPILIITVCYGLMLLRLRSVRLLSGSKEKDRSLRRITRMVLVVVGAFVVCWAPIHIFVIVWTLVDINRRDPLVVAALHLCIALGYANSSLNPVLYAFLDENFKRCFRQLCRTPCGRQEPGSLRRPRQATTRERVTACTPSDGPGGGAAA
For experiment [10], the target named is T1, Kappa-type opioid receptor. In words: Binding affinity towards rat opioid receptor kappa 1 was determined using [3H]diprenorphine radioligand. The gist of the method:
as §2

The target of another experiment is Mu-type opioid receptor (Rattus norvegicus, UniProt P33535). Nature of the experiment: Binding affinity towards rat mu-opioid receptor was determined using [3H]diprenorphine as radioligand. The gist of the method: as §2
Sequence of Mu-type opioid receptor (P33535 whole entry): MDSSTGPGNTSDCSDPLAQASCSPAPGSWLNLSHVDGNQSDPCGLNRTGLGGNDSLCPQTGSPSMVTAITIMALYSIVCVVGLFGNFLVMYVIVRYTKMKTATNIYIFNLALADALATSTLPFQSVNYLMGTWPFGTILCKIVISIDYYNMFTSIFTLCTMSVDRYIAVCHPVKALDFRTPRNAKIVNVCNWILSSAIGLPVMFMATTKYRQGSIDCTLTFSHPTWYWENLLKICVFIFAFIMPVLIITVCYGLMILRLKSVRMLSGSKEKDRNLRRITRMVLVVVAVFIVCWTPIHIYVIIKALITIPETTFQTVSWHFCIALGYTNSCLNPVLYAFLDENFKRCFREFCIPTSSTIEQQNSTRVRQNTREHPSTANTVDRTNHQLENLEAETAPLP
In experiment [11] the target is Kappa-type opioid receptor (Cavia porcellus) (UniProt P41144). Conditions: Ileum, 20 nM.
Sequence of Kappa-type opioid receptor (Cavia porcellus) (P41144 whole entry): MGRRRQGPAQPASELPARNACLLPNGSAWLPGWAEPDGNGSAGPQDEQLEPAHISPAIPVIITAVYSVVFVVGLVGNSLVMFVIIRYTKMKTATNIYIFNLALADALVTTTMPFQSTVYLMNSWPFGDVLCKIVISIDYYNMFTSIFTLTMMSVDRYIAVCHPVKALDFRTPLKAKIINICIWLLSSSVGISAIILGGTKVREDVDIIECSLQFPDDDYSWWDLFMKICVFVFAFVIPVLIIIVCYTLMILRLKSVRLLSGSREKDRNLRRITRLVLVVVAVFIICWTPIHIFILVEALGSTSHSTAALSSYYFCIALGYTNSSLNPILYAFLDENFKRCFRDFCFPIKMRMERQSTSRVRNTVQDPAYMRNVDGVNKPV
Experiment [12] concerns the target Mu-type opioid receptor (Cavia porcellus) (UniProt P97266). As to conditions: Ileum, 20 nM.

T1 sequence (P34975 whole entry): as the sequence (P34975 whole entry E297A) above, with A297E counted along it
Sequence of Delta-type opioid receptor (Mus musculus) (P32300 whole entry): as the sequence (P32300 whole entry) above

A word on the Ki: it is a measure of affinity in units of concentration, obtained from inhibition or displacement. Low values mean tighter binding, high ones weaker binding. With `N=C(N)Nc1cccc2c3c([nH]c12)[C@@H]1Oc2c(O)ccc4c2[C@@]12CCN(CC1CC1)[C@H](C4)[C@]2(O)C3`, the values for the Ke in experiment [1], in experiment [4] and in experiment [6] were 238 nM, 0.96 nM and 100 nM, respectively. Besides, the inhibition constant Ki in [2] stood at 47.3 nM; in experiment [3] it was 32.7 nM. Besides, the IC50 ratio in [5] stood at 1.4; in [7], 2; in experiment [8], 105.

For `N=C(N)Nc1cccc2[nH]c3c(c12)C[C@@]1(O)[C@H]2Cc4ccc(O)c5c4[C@@]1(CCN2CC1CC1)[C@H]3O5`, the Ki (in experiment [9]; in experiment [10]; at Mu-type opioid receptor) was over 1000 nM each time. The Ke in experiment [4] is 263 nM; in [6] it was 80 nM. The IC50 ratio in [5] amounted to 0.34; in experiment [7] it was 2.3; in experiment [8] it was 1.4.

Take `Oc1ccc2c3c1O[C@H]1c4[nH]c5c(c4C[C@@]4(O)[C@@H](C2)N(CC2CC2)CC[C@]314)C[C@@]1(O)[C@H]2Cc3ccc(O)c4c3[C@@]1(CCN2CC1CC1)[C@H]5O4`: the values for the IC50 ratio in experiment [11], in [12] and in [8] were 49.8, 2.6 and 10.4, respectively.

Turning to `N=C(N)Nc1ccc2c3c([nH]c2c1)[C@@H]1Oc2c(O)ccc4c2[C@@]12CCN(CC1CC1)[C@H](C4)[C@]2(O)C3`, the Ki in experiment [2] was found to be 12.3 nM; in [3], 1.13 nM. Besides, the IC50 ratio in experiment [8] was 0.2.

With `N=C(N)Nc1ccc2[nH]c3c(c2c1)C[C@@]1(O)[C@H]2Cc4ccc(O)c5c4[C@@]1(CCN2CC1CC1)[C@H]3O5` [GUANIDINONALTRINDOLE], in experiment [3], the Ki came to 0.21 nM. The IC50 ratio in [11] turned out to be 139. Also, the Ke in [6] was 0.16 nM.
